Bioassay records: PubChem BioAssay, Broad Institute
A selection: hits, their analogues and other compounds. The true share with any hit is near 2.5%.
FN deposition inh – fibronectin deposition inhibition | AH1F fibroblasts, Alexa488-fibronectin deposition fluorescence, overnight | inhibition, % at 12.6 µM | 350,000 compounds, 0.086% hits;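 active means mean inhibition across replicates of 30% or more, regardless of how many single replicates reach that level; inconclusive means mean under 30% yet at least half of replicates reach 30%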
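Material – AH1F fibroblast monolayer, labelled fibronectin deposition · Reagent – labelled fibronectin 24 nM · Timing – 1 h adhesion, overnight exposure · Measured by – fluorescence at 485 nm excitation, 525 nm emission · Read-out – inhibition of fibronectin deposition signal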
HIV Env fusion – blocks HIV Env-driven cell-cell fusion; HeLa-JRFL Env/CEM21 cell fusion, luciferase; inhibition, % at 12.3 µM; 360,000 compounds, 1.1% hits; AID 651610;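 active means mean replicate inhibition score of at least 50 and every replicate individually at or above 50; inconclusive means only one of the two criteria met; inactive means mean below 50 and not all replicates reaching 50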
N-glyco inh – blocks N-linked glycosylation in D54 reporter cells. D54 ERlucT glycosylation luciferase reporter, 24 h; percent of 100 nM tunicamycin response. reporter increase, % at 12.5 µM. 360,000 compounds, 0.23% hits. AID 588692;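 active means mean luciferase reporter signal, scaled so untreated is 0 and the glycosylation-blocking control 100, at or above a set limit in every replicate; inconclusive means mean reaches the limit but not every replicate does; inactive means mean below the limit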;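 further: luciferase carries N-glycosylation sites so blocking glycosylation raises the light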
AF4-AF9 inh – blocks AF4 peptide binding to human AF9; 350,000 compounds, 0.47% hits; inhibition, % at 10 µM; P42568; AlphaScreen, biotin-AF4 peptide binding to FLAG-AF9;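 active means every replicate reaching a set inhibition limit, whatever the replicate mean, cut at about 25% in these data; inconclusive means mean inhibition reaches that limit but some replicates miss it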
Target sequence (P42568 whole entry, looked up): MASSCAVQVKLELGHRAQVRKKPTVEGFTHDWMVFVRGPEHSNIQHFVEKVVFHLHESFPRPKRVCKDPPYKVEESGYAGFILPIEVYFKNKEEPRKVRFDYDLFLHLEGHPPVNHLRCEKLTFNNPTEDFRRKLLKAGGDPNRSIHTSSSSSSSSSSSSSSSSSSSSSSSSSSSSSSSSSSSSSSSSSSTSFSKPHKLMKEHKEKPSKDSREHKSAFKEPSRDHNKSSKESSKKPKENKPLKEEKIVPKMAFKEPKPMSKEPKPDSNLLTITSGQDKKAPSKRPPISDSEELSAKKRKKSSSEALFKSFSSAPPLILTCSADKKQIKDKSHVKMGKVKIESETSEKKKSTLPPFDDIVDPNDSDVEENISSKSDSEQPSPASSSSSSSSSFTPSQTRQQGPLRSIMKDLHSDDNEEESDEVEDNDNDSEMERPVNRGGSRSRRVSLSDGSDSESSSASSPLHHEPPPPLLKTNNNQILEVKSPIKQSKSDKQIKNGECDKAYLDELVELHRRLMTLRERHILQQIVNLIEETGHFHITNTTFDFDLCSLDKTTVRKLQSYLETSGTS
PAX8 inh HTS – inhibitors of PAX8 transcriptional activity in RMG-I cells. RMG-I TPO-luciferase reporter, SteadyGlo, 24 h. inhibition, % at 12.6 µM. 360,000 compounds, 1.2% hits;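 active means mean replicate inhibition at least 60% with every replicate also reaching 60%; inconclusive means only one of the two criteria is met; inactive means mean below 60% and not all replicates reaching 60%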;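 further: luciferase light reporting Pax8 driven TPO promoter activity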
EWS-Fli inh – EWS/Fli transcriptional activity inhibition. A673 NR0B1-luciferase reporter, viability-normalised. inhibition, % at 12.6 µM. 350,000 compounds, 0.67% hits;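 active means mean inhibition of at least 50% after viability correction, with every replicate also passing that limit; inconclusive means mean reaches 50% but only one of two replicates passes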;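 further: firefly luciferase signal divided by Alamar Blue viability fluorescence both relative to DMSO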
DNA binding – small molecule DNA binding by fluorescence polarization; 640 compounds, 2% hits; shares compounds with EWS-Fli inh; salmon sperm DNA acridine orange fluorescence polarization; AC35, µM (top dose mostly 68 µM); AID 720586;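 active means fitted curve reaches a 35% signal fall AC35 below twice the sample's top valid tested dose, actives reach about 48 µM in these data; inactive means the rest, including activity in the rising direction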;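 further: lower polarization ratio signals compound binding to DNA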
Of the large screens only hits and unclear results are named; the others gave an inactive call (follow-up assays come after a bar, where shown).

O=C(Cc1ccccn1)N1CCCCN2[C@@H](CO)[C@H](c3ccc(-c4ccccc4)cc3)[C@@H]2C1	none (no result: FN deposition inh, HIV Env fusion, N-glyco inh)
O=C(O)[C@H]1[C@H](CO)[C@H]2Cn3c(ccc(-c4ccncc4)c3=O)[C@@H]1N2C(=O)C1CCCCC1	none (no result: HIV Env fusion, N-glyco inh, PAX8 inh HTS)
COc1cccc(-c2ccc3c(c2)C2c4cnnn4-c4ccccc4C(=O)N2CC3)c1 (stereo unspecified)	EWS-Fli inh 59 (no result: N-glyco inh, AF4-AF9 inh)
COc1ccc(-c2ccc([C@@H]3[C@H](CO)N4CCCCN(C(=O)Cc5ccccc5)C[C@@H]34)cc2)cc1	none (no result: FN deposition inh, HIV Env fusion, N-glyco inh, EWS-Fli inh)
CCc1ccc(N2C(=O)NC(=O)C(CCc3ccncc3)(CCc3ccncc3)C2=O)cc1	none (no result: AF4-AF9 inh, EWS-Fli inh)
COC(=O)C1=C(c2ccc(OC(F)(F)F)cc2)C[C@@H]2CC[C@H]1N2C(=O)N1CCCCC1	HIV Env fusion 75 (no result: FN deposition inh)
N#Cc1cccc(-c2ccc([C@H]3[C@H]4CN(C(=O)Cc5ccccc5)CCCCN4[C@H]3CO)cc2)c1	none (no result: FN deposition inh, HIV Env fusion, N-glyco inh)
C[C@@H]1O[C@@H](O[C@H]2C[C@@H](O)[C@]3(CO)[C@@H]4C(CC[C@]3(O)C2)[C@@]2(O)CC[C@H](C3COC(=O)C3)[C@@]2(C)C[C@H]4O)[C@H](O)[C@H](O)[C@H]1O (stereo partly specified)	PAX8 inh HTS 86, EWS-Fli inh 72 | DNA binding inactive
CC(=O)OC1CC(OC2C(O)CC(OC3C(O)CC(OC4CCC5(C)C(CCC6C5CC(O)C5(C)C(C7=CC(=O)OC7)CCC65O)C4)OC3C)OC2C)OC(C)C1OC1OC(CO)C(O)C(O)C1O (stereo unspecified)	PAX8 inh HTS 111, EWS-Fli inh 65 | DNA binding inactive
CCN1[C@@H]2Cn3c(ccc(-c4cccc(C(=O)N(C)C)c4)c3=O)[C@H]1[C@@H](C(=O)OC)[C@@H]2CO	none (no result: FN deposition inh, HIV Env fusion, N-glyco inh)
CCCC#Cc1ccc([C@@H]2[C@H]3CN(C(=O)Cc4ccccn4)CCCCN3[C@H]2CO)cc1	none (no result: FN deposition inh, HIV Env fusion, N-glyco inh)
Cc1ccc(-c2nc(N(C)C3CCN(C)CC3)c3ccccc3n2)cc1	N-glyco inh 49 (no result: FN deposition inh, HIV Env fusion, AF4-AF9 inh, PAX8 inh HTS, EWS-Fli inh)
O=c1[nH]c2ccccc2n1C1CCN(C(c2ccccc2OC(F)(F)F)c2nnnn2Cc2ccccc2)CC1 (stereo unspecified)	PAX8 inh HTS 84
CCOc1cc(CNCCc2c[nH]c3ccccc23)cc(Cl)c1OC	HIV Env fusion 68
COC(=O)[C@H]1[C@H](CO)[C@H]2Cn3c(ccc(-c4ccccc4)c3=O)[C@@H]1N2S(=O)(=O)c1ccccc1C	none (no result: FN deposition inh, HIV Env fusion, N-glyco inh)
O=C(Nc1ccc(OC(=O)N2CCCCC2)cc1)N1CCOCC1	EWS-Fli inh 76 | DNA binding inactive
O=c1[nH]c(O)c(/C=C2/C=CC(c3cc(Cl)ccc3Cl)=N2)c(=O)[nH]1	N-glyco inh 49
O=C(Nc1ccncc1)c1cccn(Cc2ccccc2)c1=O	HIV Env fusion 56
CN1C(=O)C(=Cc2sc(=O)n(-c3ccccc3)c2N(C)C)C(=O)N(C)C1=O	N-glyco inh 29
O=C(Cc1ccccc1)N1CCCCN2[C@@H](CO)[C@H](c3ccc(C#CC4(O)CCCC4)cc3)[C@@H]2C1	none (no result: FN deposition inh, HIV Env fusion, N-glyco inh)
COc1cc(C2c3cc4c(cc3CC3COC(=O)C32)OCO4)cc(OC)c1OC (stereo unspecified)	EWS-Fli inh 57 (no result: FN deposition inh, HIV Env fusion, PAX8 inh HTS)
CC(C)c1oc(=O)cc2c1[C@@H](O)[C@H]1OC(=O)[C@@]3(C)CC[C@@H](O)[C@@]2(C)C13 (stereo partly specified)	EWS-Fli inh 62 | DNA binding inactive
Cc1ccc(OC(=O)N(C)C[C@H]2OCc3ccccc3-c3c(n(C)c4ccccc34)C(=O)N([C@@H](C)CO)C[C@@H]2C)cc1	none (no result: HIV Env fusion, N-glyco inh)
Cc1ccc(OC(=O)N(C)C[C@@H]2OCc3ccccc3-c3c(n(C)c4ccccc34)C(=O)N([C@@H](C)CO)C[C@H]2C)cc1	PAX8 inh HTS 98 (no result: HIV Env fusion, N-glyco inh)
CC(C)NC(=O)N1C[C@@H]2C(c3ccc(Br)cc3)[C@H](C1)N2CC1CC1 (stereo partly specified)	none (no result: HIV Env fusion, N-glyco inh, AF4-AF9 inh, PAX8 inh HTS, EWS-Fli inh)
O=C([C@H]1N[C@H]2c3cccc(=O)n3C[C@H]2[C@@H]1CO)N1CCCCC1	none (no result: HIV Env fusion, N-glyco inh, AF4-AF9 inh, PAX8 inh HTS, EWS-Fli inh)
CCOC(=O)N1CCC(NC(=O)CCc2nc(C3=CCN(C)CC3)no2)CC1	AF4-AF9 inh 33
COc1ccc(CNCCc2c[nH]c3ccccc23)c(OC)c1OC	HIV Env fusion inconclusive
COc1cc(C2c3cc4c(c(O)c3CC3COC(=O)C32)OCO4)cc(OC)c1OC (stereo unspecified)	PAX8 inh HTS 88 (no result: FN deposition inh)
CN1C(=O)C2C[C@@]3(Br)c4ccccc4N(OOSc4ccccc4)[C@H]3N2C(=O)[C@@H]1Cc1ccccc1 (stereo partly specified)	HIV Env fusion 77 (no result: AF4-AF9 inh)
Cc1ccc(N2C(=O)NC(=O)C(CCc3ccccn3)(Cc3ccc(F)cc3)C2=O)cc1 (stereo unspecified)	HIV Env fusion 58
CCC(=NCc1ccc(F)cc1)c1c(O)n(C)c(=O)n(C)c1=O	HIV Env fusion 80 (no result: AF4-AF9 inh, PAX8 inh HTS, EWS-Fli inh)
CC=Cc1ccc2n(c1=O)C[C@H]1[C@H](CO)[C@@H](C(=O)N(C)C)N[C@@H]21 (mixture of isomers)	none (no result: HIV Env fusion, N-glyco inh)
Cc1nc2ccccc2c(=O)n1-c1c(Cl)cccc1Cl	none (no result: FN deposition inh)
c1cc(-c2ccc(C3[C@H]4CNC[C@@H]3N4CC3CC3)cc2)ccn1 (stereo partly specified)	AF4-AF9 inh 38 (no result: HIV Env fusion, N-glyco inh)
CC12CCC(O)CC1CCC1C2CCC2(C)C(C3=CC(=O)OC3)CCC12O (stereo unspecified)	HIV Env fusion 87, PAX8 inh HTS 106, EWS-Fli inh 67 | DNA binding inactive
O=c1[nH]c2ccccc2n1C1CCN(C(c2cccs2)c2nnnn2Cc2ccccc2)CC1 (stereo unspecified)	PAX8 inh HTS 87
CC(C)c1oc(=O)cc2c1[C@@H](O)[C@H]1OC(=O)[C@@]3(C)C[C@@H](O)[C@@H](O)[C@@]2(C)C13 (stereo partly specified)	PAX8 inh HTS 86
COc1ccc(C#Cc2ccc([C@@H]3[C@@H](CO)N4CCCCN(C(=O)Cc5cccnc5)C[C@H]34)cc2)cc1	none (no result: FN deposition inh, HIV Env fusion, N-glyco inh)
COC(=O)[C@H]1[C@H](CO)[C@H]2Cn3c(ccc(C4=CCCC4)c3=O)[C@@H]1N2CC1CCCC1	none (no result: FN deposition inh, HIV Env fusion, N-glyco inh, PAX8 inh HTS)
C[C@]12CCC3[C@@H](CC[C@@H]4C[C@H](O)CC[C@]34C)[C@@H]1CCC2=O (stereo partly specified)	none
COc1ccc(C(c2nnnn2Cc2ccccc2)N2CCC(n3c(=O)[nH]c4ccccc43)CC2)cc1 (stereo unspecified)	PAX8 inh HTS 89
Cc1nnc(SCc2nc3ccccc3c(=O)n2-c2ccccc2Cl)n1N	HIV Env fusion 119 (no result: AF4-AF9 inh, PAX8 inh HTS, EWS-Fli inh)
